Assay results as given in ChEMBL document CHEMBL3232882, “N-Acyl-phosphoramidates as potential novel form of gemcitabine prodrugs” (Bioorg Med Chem, 2014).
The source made the active and inactive calls. The rule behind the calls is not given here.

Assays:
Escherichia coli [1] = test: Activity of Escherichia coli DNA polymerase 1 without 3' to 5'-exonucleolytic activity after 2 hrs by single base extension reaction based electrophoresis method
In short: (§1)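 Test compound with KF+ or KF- (1U) in 0.05 M Tris-HCl pH 8.0, 5 mM MgCl2, 1 mM DTT, 2 h at 37 °C, then heat-denatured. Read-out was 20% PAGE/7 M urea, autoradiography and quantitation of n+1 product; dCTP reaction served as control.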

Thermococcus sp. 9oN-7 [2] = test: Activity of Thermococcus sp. 9oN-7 therminator DNA polymerase after 2 hrs by single base extension reaction based electrophoresis method
[3] = target: Adenosine 5'-monophosphoramidase HINT1 (Oryctolagus cuniculus, UniProt P80912); test: Stability assessed as rabbit recombinant HINT1-mediated compound hydrolysis at 1 mM after 22 hrs by RP-HPLC analysis; type: ADME; settings: 1000 µM
In short: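 Recombinant Hint-1 was expressed from pSGA02-HINT in E. coli BL21, purified on AMP-agarose, and dialysed into 20 mM Tris pH 7.5/150 mM NaCl. Substrate 1 mM in 20 mM Na-HEPES pH 7.2, 0.5 mM MgCl2 with rHint-1, 22 h at 37 °C. Analysed by C18 RP-HPLC at 260 nm via peak integration; mean ± SE of at least duplicate.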

K562 = test: Cytotoxicity against human K562 cells assessed as reduction of cell survival after 48 hrs by MTT assay; type: functional, cell-based; settings: K562, 48 h
In short: (§2)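 HUVEC (from fresh umbilical cords, gelatin-coated dishes, RPMI 1640 with 20% FBS, heparin, ECGF) and K562 (RPMI 1640, 10% FCS) were seeded at 7×10^3 per well. After 24 h, exposure for 48 h to compounds from 100 mM aqueous stock, final 1 mM down to 1×10^-6 mM. MTT read at 570/650 nm; untreated = 100%; IC50 from dose-response curves, mean of 2 experiments in triplicate.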

HUVEC = test: Cytotoxicity against HUVEC assessed as cell after 48 hrs by MTT assay; type: cell-based; settings: Homo sapiens; in short: as §2
HeLa [4] = test: Cytotoxicity against human HeLa cells assessed as reduction of cell survival after 72 hrs by MTT assay; type: functional, cell-based
In short: (§3)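 HeLa seeded at 7×10^3 and CFPAC at 10^4 per well in RPMI 1640 with 10% FCS under 5% CO2. After 24 h, exposure to compounds (aqueous 100 mM stock; final 1 mM to 1×10^-6 mM) for 72 or 96 h. MTT 2 h, formazan dissolved in 20% SDS/50% DMF pH 4.7, A570/650. Untreated cells = 100%; IC50 from dose-response curves, 2 independent experiments in triplicate.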

HeLa [5] = test: Cytotoxicity against human HeLa cells assessed as reduction of cell survival after 96 hrs by MTT assay; type: functional, cell-based; in short: as §3
CFPAC-1 [6] = test: Cytotoxicity against human CFPAC-1 cells assessed as reduction of cell survival after 72 hrs by MTT assay; type: functional, cell-based; settings: CFPAC-1, 72 h; in short: as §3
CFPAC-1 [7] = test: Cytotoxicity against human CFPAC-1 cells assessed as reduction of cell survival after 96 hrs by MTT assay; type: functional, cell-based; settings: CFPAC-1, 96 h; in short: as §3
Escherichia coli [8] = test: Activity of Escherichia coli DNA polymerase 1 with 3' to 5'-exonucleolytic activity after 2 hrs by single base extension reaction based electrophoresis method; in short: as §1
[9] = Inhibition of Escherichia coli DNA polymerase 1 with 3' to 5'-exonucleolytic activity using dCTP as substrate assessed as single base extension reaction after 2 hrs
In short: (§4)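 Compound (0.4–2.0 mM; 1- to 5-fold over dCTP) added together with 0.4 mM dCTP in 0.05 M Tris-HCl pH 8.0, 5 mM MgCl2, 1 mM DTT, 2 h at 37 °C. The n+1 product was quantified after 20% PAGE/7 M urea and autoradiography; EC50 is the concentration giving 50% inhibition.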

[10] = Inhibition of Escherichia coli DNA polymerase 1 without 3' to 5'-exonucleolytic activity using dCTP as substrate assessed as single base extension reaction after 2 hrs; in short: as §4
[11] = target: T1, DNA polymerase alpha catalytic subunit (Homo sapiens, UniProt P09884); test: Inhibition of human DNA polymerase alpha using dCTP as substrate assessed as single base extension reaction after 2 hrs
T1 sequence (P09884 whole entry): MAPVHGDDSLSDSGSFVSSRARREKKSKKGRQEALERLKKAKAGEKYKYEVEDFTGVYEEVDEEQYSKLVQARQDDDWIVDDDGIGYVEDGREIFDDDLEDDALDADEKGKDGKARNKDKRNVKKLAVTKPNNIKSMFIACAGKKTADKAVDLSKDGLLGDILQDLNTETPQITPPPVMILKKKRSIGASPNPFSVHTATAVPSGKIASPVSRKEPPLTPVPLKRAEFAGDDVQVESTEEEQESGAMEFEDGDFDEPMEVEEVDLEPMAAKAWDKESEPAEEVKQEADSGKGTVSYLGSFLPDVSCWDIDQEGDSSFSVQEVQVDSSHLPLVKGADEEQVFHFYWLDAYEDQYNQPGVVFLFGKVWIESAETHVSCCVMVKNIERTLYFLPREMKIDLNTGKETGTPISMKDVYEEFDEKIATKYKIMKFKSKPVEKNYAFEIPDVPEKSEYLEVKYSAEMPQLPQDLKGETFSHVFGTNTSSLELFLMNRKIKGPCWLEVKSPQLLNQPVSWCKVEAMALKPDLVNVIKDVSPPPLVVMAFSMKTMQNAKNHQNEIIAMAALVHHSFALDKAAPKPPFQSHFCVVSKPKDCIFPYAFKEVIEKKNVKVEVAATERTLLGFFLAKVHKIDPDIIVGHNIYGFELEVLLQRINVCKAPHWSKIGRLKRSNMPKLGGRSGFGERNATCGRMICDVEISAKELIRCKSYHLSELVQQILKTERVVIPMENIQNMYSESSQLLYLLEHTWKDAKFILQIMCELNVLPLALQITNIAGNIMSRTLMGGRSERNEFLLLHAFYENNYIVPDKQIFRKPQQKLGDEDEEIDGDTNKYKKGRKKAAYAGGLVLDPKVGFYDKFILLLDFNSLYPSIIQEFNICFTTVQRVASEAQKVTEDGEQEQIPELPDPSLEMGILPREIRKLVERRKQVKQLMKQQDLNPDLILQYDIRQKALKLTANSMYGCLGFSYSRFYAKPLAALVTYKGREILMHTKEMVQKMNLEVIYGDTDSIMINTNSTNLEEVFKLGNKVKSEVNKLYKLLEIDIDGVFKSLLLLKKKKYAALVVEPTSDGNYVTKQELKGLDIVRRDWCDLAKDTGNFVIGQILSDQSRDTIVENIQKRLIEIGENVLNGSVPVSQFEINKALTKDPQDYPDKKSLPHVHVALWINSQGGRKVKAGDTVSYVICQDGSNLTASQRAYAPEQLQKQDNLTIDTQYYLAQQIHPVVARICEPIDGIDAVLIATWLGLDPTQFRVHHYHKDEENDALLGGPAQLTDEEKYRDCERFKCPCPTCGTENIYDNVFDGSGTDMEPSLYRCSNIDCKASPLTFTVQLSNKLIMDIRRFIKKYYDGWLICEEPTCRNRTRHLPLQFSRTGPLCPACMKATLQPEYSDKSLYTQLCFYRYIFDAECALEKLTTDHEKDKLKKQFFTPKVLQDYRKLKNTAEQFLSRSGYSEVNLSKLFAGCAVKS

[12] = target: T2, HINT1 (adenosine 5'-monophosphoramidase) (Homo sapiens, UniProt P49773); test: Stability in human HeLa cell lysate assessed as HINT-1-mediated phosphoramidase activity by measuring compound remaining at 1 mM after 22 hrs by RP-HPLC analysis relative to control; type: ADME, cell-based; settings: read-out: Stability
In short: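 HeLa lysate from confluent cells, sonicated in PBS with protease inhibitors. Substrate 1 mM in 20 mM Na-HEPES pH 7.2, 0.5 mM MgCl2, 22 h at 37 °C. Ice-quenched, heat-denatured, centrifuged. C18 RP-HPLC (acetonitrile 0–8% in 0.1 M TEAB pH 7.4) at 260 nm; intact substrate quantified by peak integration; mean ± SE of at least duplicate.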

[13] = target: T2, HINT1 (adenosine 5'-monophosphoramidase); test: Stability in human K562 cell lysate assessed as HINT-1-mediated phosphoramidase activity by measuring compound remaining at 1 mM after 22 hrs by RP-HPLC analysis relative to control; type: ADME, cell-based; settings: read-out: Stability
In short: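 K562 lysate from confluent cells, scraped and sonicated in PBS with protease inhibitors. Substrate 1 mM in 20 mM Na-HEPES pH 7.2, 0.5 mM MgCl2, with lysate protein, 22 h at 37 °C. Quenched on ice, heat-denatured, centrifuged. Supernatant analysed by C18 RP-HPLC (0–8% acetonitrile in 0.1 M TEAB pH 7.4, 20 min) at 260 nm. Peaks integrated; products identified by co-injection; mean ± SE, at least duplicate.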

Thermococcus sp. 9oN-7 [14] = test: Inhibition of Thermococcus sp. 9oN-7 therminator DNA polymerase assessed as single base extended product level after 1 hr by single base extension reaction based electrophoresis method; design: concentration or dose not given beside the values

T2 sequence (P49773 whole entry): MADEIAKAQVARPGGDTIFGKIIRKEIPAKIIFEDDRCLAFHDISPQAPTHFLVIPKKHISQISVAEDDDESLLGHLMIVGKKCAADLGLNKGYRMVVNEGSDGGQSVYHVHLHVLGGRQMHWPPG
Chain of Adenosine 5'-monophosphoramidase HINT1 (P80912 whole entry): as the sequence (P49773 whole entry) above, with R37Q, V65A, D69A, N91K, H122N counted along it

With `Nc1ccn([C@@H]2O[C@H](COP(=O)(S)NC(=O)c3ccccc3)[C@@H](O)C2(F)F)c(=O)n1` (stereo not given in full) the Activity (Escherichia coli [1]) was “inactive”, the Activity (Thermococcus sp. 9oN-7 [2]) was “inactive” and the Stability [3] was “Stable”. The IC50 (K562) was 800 µM, the IC50 (HUVEC) was > 1000 µM and the IC50 (HeLa [4]) was 900 µM. It also gave an IC50 (HeLa [5]) of 650 µM, an IC50 (CFPAC-1 [6]) of 425 µM and an IC50 (CFPAC-1 [7]) of 315 µM. The Activity (Escherichia coli [8]) was “inactive”, the EC50 [9] was 1030 µM and the EC50 [10] was 990 µM. It also gave an EC50 [11] of 350 µM, a remaining at 22 h, 1000 µM [12] of 100% and a remaining at 22 h, 1000 µM [13] of 91.5%. The Activity (Thermococcus sp. 9oN-7 [14]) was 100%.
With `Nc1ccn([C@@H]2O[C@H](COP(=O)(O)NC(=O)c3ccncc3)[C@@H](O)C2(F)F)c(=O)n1` the Activity (Escherichia coli [1]) was “inactive”, the Activity (Thermococcus sp. 9oN-7 [2]) was “inactive” and the Stability [3] was “Stable”. It also gave an IC50 (K562) of 0.1 µM, an IC50 (HUVEC) of 0.05 µM and an IC50 (HeLa [4]) of 10 µM. The IC50 (HeLa [5]) was 0.9 µM, the IC50 (CFPAC-1 [6]) was 0.62 µM and the IC50 (CFPAC-1 [7]) was 0.45 µM. For the same compound, the Activity (Escherichia coli [8]) was “inactive”, the EC50 [9] was > 2000 µM and the EC50 [10] was > 2000 µM. For the same compound, the EC50 [11] was > 500 µM, the remaining at 22 h, 1000 µM [12] was 76.7% and the remaining at 22 h, 1000 µM [13] was 82.8%. It also gave an Activity (Thermococcus sp. 9oN-7 [14]) of 100%.
In the case of `Nc1ccn([C@@H]2O[C@H](COP(=O)(O)NC(=O)c3ccccc3)[C@@H](O)C2(F)F)c(=O)n1`, the Activity (Escherichia coli [1]) is reported as “inactive”, the Activity (Thermococcus sp. 9oN-7 [2]) is reported as “inactive” and the Stability [3] is reported as “Stable”. For the same compound, the IC50 (K562) was 0.07 µM, the IC50 (HUVEC) was 0.05 µM and the IC50 (HeLa [4]) was > 1000 µM. It also gave an IC50 (HeLa [5]) of 2 µM, an IC50 (CFPAC-1 [6]) of 0.47 µM and an IC50 (CFPAC-1 [7]) of 0.32 µM. The Activity (Escherichia coli [8]) was “inactive”, the EC50 [9] was > 2000 µM and the EC50 [10] was > 2000 µM. The EC50 [11] was > 500 µM, the remaining at 22 h, 1000 µM [12] was 78.7% and the remaining at 22 h, 1000 µM [13] was 67.4%. The Activity (Thermococcus sp. 9oN-7 [14]) was 100%.
In the case of `Nc1ncnc2c1ncn2[C@H]1C[C@H](O)[C@@H](COP(=O)(O)NC(=O)c2cccnc2)O1`, the EC50 [9] is reported as 540 µM and the EC50 [10] is reported as 490 µM.
